Results taken from PubChem BioAssay AID493235 (Broad Institute, 2011).
Where “and” joins values, the source holds several entries; their conditions need not be identical. Equal values may be shown once. Records with an inconclusive call do not appear. Calls of active or inactive are those of the source.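 How the source made its calls: active means fitted dose curve passes 500% activation at or below the top valid tested dose; inconclusive means no clear call, values can overlap the other calls; inactive means the rest, opposite-direction activity included.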

Tested on: U2OS HRE-luciferase reporter, luminescence
Experiment: activation of hypoxia-responsive element reporter – cell-based, U2OS, luminescence, dry powder, set 7, dose response (AID 493235)
Settings: not given
Procedure, shortened: (§1)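 assay system = human U2OS osteosarcoma cells stably expressing 3×HRE-driven luciferase reporter | technique = Steady-Glo luminescence | timing = 24 h pre-culture, 24 h compound treatment, 37 °C | compound dosing = 8 concentrations, 3-fold steps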

Row | Compound | AC500
1 | c1ccc(-c2nnc(-c3ccccn3)nc2Nc2nc3ccccc3s2)cc1 | 5.89 µM
2 | C[C@@H](Nc1nc(-c2ccccn2)nnc1-c1ccccc1)c1ccccc1 | 3.92 µM
3 | O=C(NCCN1CCOCC1)c1cc(-c2ccccc2)on1 | 14.2 µM
4 | CN(C)c1nc(-c2ccccn2)nnc1-c1ccccc1 | 14.2 µM
5 | c1ccc(-c2cnc(Nc3nc(-c4ccccn4)nnc3-c3ccccc3)s2)cc1 | 6.49 µM
6 | O=C(NCCCN1CCOCC1)c1cc(-c2ccccc2)on1 | 11.3 µM
7 | c1ccc(-c2cccc(CNc3nc(-c4ccccn4)nnc3-c3ccccc3)c2)cc1 | 3.39 µM
8 | O=C(NCCCn1ccnc1)c1cc(-c2ccccc2)on1 | 5.75 µM
9 | CC(C)(C)CCNC(=O)c1cc(-c2ccccc2)on1 | 35.8 µM
10 | Cc1cccc(CNc2nc(-c3ccccn3)nnc2-c2ccccc2)c1 | 4.08 µM
11 | Clc1cccc(CNc2nc(-c3ccccn3)nnc2-c2ccccc2)c1 | 1.84 µM
12 | c1ccc(CNc2nc(-c3ccccn3)nnc2-c2ccccc2)cc1 | 5.52 µM
13 | Cc1ccc(Nc2nc(-c3ccccn3)nnc2-c2ccccc2)cn1 | 11.2 µM
14 | Oc1ccc(CN2CCC3CCCCC3C2)c2cccnc12 (stereo unspecified) | 11.1 µM
15 | COc1cccc(CNc2nc(-c3ccccn3)nnc2-c2ccccc2)c1 | 2.07 µM
16 | c1ccc(-c2nnc(-c3ccccn3)nc2NCCc2ccccn2)cc1 | 10.3 µM
17 | Cc1ccc(CNc2nc(-c3ccccn3)nnc2-c2ccccc2)cc1 | 4.35 µM
18 | OCC1CCN(c2nc(-c3ccccn3)nnc2-c2ccccc2)CC1 | 21.7 µM
19 | c1ccc(-c2nnc(-c3ccccn3)nc2NCc2cccnc2)cc1 | 15.3 µM
20 | CN1CCN(c2nc(-c3ccccn3)nnc2-c2ccccc2)CC1 | 12.1 µM
21 | c1ccc(-c2nnc(-c3ccccn3)nc2NCC2CCCCC2)cc1 | 2.17 µM
22 | Oc1ccc(CN2CCC(Cc3ccccc3)CC2)c2cccnc12 | 20.1 µM
23 | COc1ccc(CNc2nc(-c3ccccn3)nnc2-c2ccccc2)cc1 | 2.59 µM
24 | CCCCNC(=O)c1cc(-c2ccccc2)on1 | 9.47 µM
25 | O=C(NCCCCO)c1cc(-c2ccccc2)on1 | 2.82 µM
26 | c1ccc(-c2nnc(-c3ccccn3)nc2N2CCC(C3CCCCC3)C2)cc1 (stereo unspecified) | 4.37 µM
27 | Cc1cccc(Nc2nc(-c3ccccn3)nnc2-c2ccccc2)n1 | 10.7 µM

Row | Compound | AC500
28 | c1ccc(-c2nnc(-c3ccccn3)nc2NCC2CC2)cc1 | 8.75 µM
29 | c1ccc(-c2nnc(-c3ccccn3)nc2Nc2cnc3ccccc3n2)cc1 | 6.2 µM
30 | Cn1c(-c2ccccc2)cnc1Nc1nc(-c2ccccn2)nnc1-c1ccccc1 | 9.16 µM
31 | c1ccc(-c2nnc(-c3ccccn3)nc2NCC2CCOCC2)cc1 | 14.2 µM
32 | C=CCNc1nc(-c2ccccn2)nnc1-c1ccccc1 | 9.45 µM
33 | c1ccc(-c2nnc(-c3ccccn3)nc2N2CCC(c3ccccc3)C2)cc1 (stereo unspecified) | 1.72 µM
34 | C[C@@H](Nc1nc(-c2ccccn2)nnc1-c1ccccc1)C1CCCCC1 | 4.02 µM
35 | c1ccc(-c2nnc(-c3ccccn3)nc2N2CCC(N3CCOCC3)CC2)cc1 | 4.84 µM
36 | c1ccc(-c2nnc(Nc3nc(-c4ccccn4)nnc3-c3ccccc3)s2)cc1 | 2.99 µM
37 | Cc1ccc(CNc2nc(-c3ccccn3)nnc2-c2ccccc2)cc1C | 1.31 µM
38 | c1ccc(-c2nnc(-c3ccccn3)nc2N2CCN(c3ccncc3)CC2)cc1 | 9.6 µM
39 | c1ccc(-c2ccc(CNc3nc(-c4ccccn4)nnc3-c3ccccc3)cc2)cc1 | 0.71 µM
40 | c1ccc(CCNc2nc(-c3ccccn3)nnc2-c2ccccc2)cc1 | 2.81 µM
41 | c1ccc(-c2nnc(-c3ccccn3)nc2NCCN2CCOCC2)cc1 | 9.37 µM
42 | CC(C)(C)CCNc1nc(-c2ccccn2)nnc1-c1ccccc1 | 2.2 µM and 1.47 µM
43 | C[C@H](Nc1nc(-c2ccccn2)nnc1-c1ccccc1)C1CCCCC1 | 2.99 µM
44 | O=C(NCC1CC1)c1cc(-c2ccccc2)on1 | 10 µM
45 | Oc1ccc(CN2CCc3ccccc3C2)c2cccnc12 | 3.21 µM
46 | OCCCNc1nc(-c2ccccn2)nnc1-c1ccccc1 | 16.8 µM
47 | Oc1ccc(CNC2Cc3ccccc3C2)c2cccnc12 | 28.6 µM
48 | CC(C)(C)c1ccc(CNc2nc(-c3ccccn3)nnc2-c2ccccc2)cc1 | 1.33 µM
49 | COc1ccccc1N1CCN(Cc2ccc(O)c3ncccc23)CC1 | 26.5 µM
50 | c1ccc(-c2nnc(-c3ccccn3)nc2NCCCN2CCOCC2)cc1 | 10.2 µM
51 | Cc1ccccc1CNc1nc(-c2ccccn2)nnc1-c1ccccc1 | 2.82 µM
52 | c1ccc(-c2nnc(-c3ccccn3)nc2NCc2ccccn2)cc1 | 20.5 µM
53 | c1ccc(-c2csc(Nc3nc(-c4ccccn4)nnc3-c3ccccc3)n2)cc1 | 2.01 µM
54 | CC(Nc1nc(-c2ccccn2)nnc1-c1ccccc1)c1ccccc1 (stereo unspecified) | 2.97 µM

Tested on: not listed separately
Experiment: as above
Settings: U2OS HRE-luciferase reporter, luminescence; at 38 µM (top of the series)
Procedure, shortened: as §1

Row | Compound | activation
55 | O=C(NCc1ccccc1)c1cc(-c2ccccc2)on1 | 50.8% (inactive)
56 | CC1CN(Cc2ccc(O)c3ncccc23)CC(C)O1 (stereo unspecified) | 95.7% (inactive)
57 | Cc1cccc(NC(=O)c2cc(-c3ccccc3)on2)n1 | 29.2% (inactive)
58 | O=C(c1cc(-c2ccccc2)on1)N1CCN(c2ccncc2)CC1 | -14.8% (inactive)
59 | O=C(Nc1ncc2ccccc2n1)c1cc(-c2ccccc2)on1 | 104% (inactive)
60 | Cn1c(NC(=O)c2cc(-c3ccccc3)on2)nc2ccccc21 | -0.753% (inactive)
61 | O=C(Nc1nc(-c2ccccc2)cs1)c1cc(-c2ccccc2)on1 | -17.1% (inactive)
62 | O=C(Nc1nnc(-c2ccccc2)s1)c1cc(-c2ccccc2)on1 | -7.41% (inactive)
63 | O=C(Nc1ccc2ccccc2n1)c1cc(-c2ccccc2)on1 | 12.3% (inactive)
64 | Cc1ccc(NC(=O)c2cc(-c3ccccc3)on2)cn1 | -7.72% (inactive)
65 | O=C(Nc1nc2ccccc2s1)c1cc(-c2ccccc2)on1 | 4.65% (inactive)
66 | CN1CCN(C(=O)c2cc(-c3ccccc3)on2)CC1 | 2.48% (inactive)
67 | Cc1ccccc1CNC(=O)c1cc(-c2ccccc2)on1 | 22.9% (inactive)
68 | O=C(NCCCO)c1cc(-c2ccccc2)on1 | 400% (inactive)
69 | O=C(Nc1ncc(-c2ccccc2)o1)c1cc(-c2ccccc2)on1 | 14.8% (inactive)
70 | Cc1cccc(CNC(=O)c2cc(-c3ccccc3)on2)c1 | 1.59% (inactive)
71 | O=C(NC1CCc2ccccc2C1)c1cc(-c2ccccc2)on1 (stereo unspecified) | 5.28% (inactive)
72 | OCC1CCN(Cc2ccc(O)c3ncccc23)CC1 | 480% (inactive)
73 | O=C(Nc1cnc2ccccc2c1)c1cc(-c2ccccc2)on1 | 28.8% (inactive)
74 | N#CC1(c2ccccc2)CCN(Cc2ccc(O)c3ncccc23)CC1 | 368% (inactive)
75 | CN(C)CCNC(=O)c1cc(-c2ccccc2)on1 | 29.6% (inactive)
76 | O=C(Nc1cn2ccccc2n1)c1cc(-c2ccccc2)on1 | 31.3% (inactive)
77 | Cn1c(-c2ccccc2)cnc1NC(=O)c1cc(-c2ccccc2)on1 | 9.12% (inactive)
78 | CC(C)(C)OC(=O)N1CCN(Cc2ccc(O)c3ncccc23)CC1 | 271% (inactive)
79 | Oc1ccc(CN2CCc3ccccc3C2)c2cccnc12 | 263% (inactive)
80 | O=C(c1cc(-c2ccccc2)on1)N1CCC(N2CCCC2)CC1 | 5.02% (inactive)
81 | O=C(c1cc(-c2ccccc2)on1)N1CCC(N2CCOCC2)CC1 | 8.48% (inactive)
